Results of several laboratories.
Protocols differ between the studies behind these lines.
Effect on: enzyme activity
Mode: inhibitor
PFF0160c: Dihydroorotate dehydrogenase (quinone), mitochondrial (PFF0160c, Plasmodium falciparum, UniProt Q08210)
PFF0160c E182D: Dihydroorotate dehydrogenase (quinone), mitochondrial (PFF0160c, Plasmodium falciparum, UniProt Q08210, E182D)

| SMILES | target | method | IC50 [µM] |
| --- | --- | --- | --- |
| Cc1nc(Nc2ccc(S(F)(F)(F)(F)F)cc2)c2c(CO)noc2n1 | PFF0160c | absorbance | 2.8 |
| CCN(CC)CC#Cc1ccc2[nH]c(C)c(Cl)c(=O)c2c1 | PFF0160c E182D | absorbance | > 10 |
| Cc1nc(Nc2ccc(C(F)(F)F)cc2)c2c(C(F)(F)F)noc2n1 | PFF0160c | absorbance | 0.033 |
| Cc1c(Cc2ccc(C(F)(F)F)nc2)c[nH]c1C(=O)N[C@@H](C)CO | PFF0160c | absorbance | 2.7 |
| COC(=O)C1=CNC=C(C(=O)OC)C1c1ccc(Cl)c([N+](=O)[O-])c1 | PFF0160c | absorbance | 0.716 |
| Cc1[nH]c(C(=O)NC(C)c2cnn(C)c2)c(C)c1Cc1ccc(C(F)(F)F)nc1 (stereo not shown) | PFF0160c | absorbance | > 30 |
| Cc1nc(NC2Cc3cc(F)c(F)cc3C2)c2c(C)noc2n1 | PFF0160c | absorbance | 0.048 |
| CCCOc1ccccc1-c1nc2sc3c(c2c(=O)[nH]1)CCN(C)C3 | PFF0160c E182D | absorbance | 0.911 |
| Cc1cc(C(C)NC(=O)c2[nH]cc(-c3c[nH]c4cc(C(F)(F)F)ccc34)c2C)no1 (stereo not shown) | PFF0160c | absorbance | > 100 |
| Cc1cc(Nc2ccc(Cl)cc2)n2ncnc2n1 | PFF0160c | – | 1.6 |
